Data reported in ChEMBL document CHEMBL1134512, “Bicyclic analogues of D-myo-inositol 1,4,5-trisphosphate related to adenophostin A: synthesis and biological activity” (J Med Chem, 2001).

Key:
[1] = Binding affinity towards rat liver membrane, measured using equilibrium competition binding with [3H]Inositol(1,4,5)P3
Rattus norvegicus [2] = species: Rattus norvegicus; assay: […] on [Ca2+] release from the intracellular stores of permealized hepatocytes; assay type: functional; conditions: Hepatocyte
Outline: (§1)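 Permeabilized rat hepatocytes loaded with 45Ca2+ to steady state (5 min, 37 °C) in cytosol-like medium pH 7.0 with ATP 1.5 mM, creatine phosphate 5 mM, creatine phosphokinase 5 units/mL, FCCP 10 µM. Thapsigargin (1.25 µM) added, agonist 30 s later, store Ca2+ measured by rapid filtration after 60 s. Four-parameter logistic fit gives EC50, Hill slope, maximal release; three experiments.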

Rattus norvegicus [3] = species: Rattus norvegicus; assay: Fraction of total [Ca2+] stores released by a maximal concentration of the compound; assay type: functional; outline: as §1
[4] = Hill coefficient, measured using equilibrium competition binding with [3H]Inositol(1,4,5)P3
[5] = Ratio to Ins(1,4,5)P3 was measured(ratio greater than 1 denotes greater affinity and less than -1 denotes lesser affinity)
[6] = Ratio to Ins(1,4,5)P3, for the effect on [Ca2+] release from the intracellular stores of permealized hepatocytes (ratio greater than 1 denotes greater potency and less than -1 denotes lesser potency); assay type: functional, Hepatocyte
Hepatocyte = assay: Hill coefficient for the effect on [Ca2+] release from the intracellular stores of permealized hepatocytes; assay type: cell-based; outline: as §1

| SMILES | Kd [1] | EC50 (Rattus norvegicus [2]) | Max response (Rattus norvegicus [3]) | Hill coefficient [4] | Ratio [5] | Ratio [6] | Hill coefficient (Hepatocyte) |
| --- | --- | --- | --- | --- | --- | --- | --- |
| O=P(O)(O)O[C@@H]1CO[C@@H]2[C@H](O)[C@@H](OP(=O)(O)O)[C@H](OP(=O)(O)O)[C@@H](O)[C@@H]2OC1 | 98 nM | 1650 nM | 59% | 1.01 | -21 | -18 | 2.61 |
| O=P(O)(O)O[C@@H]1[C@H](O)[C@H](O)[C@@H](OP(=O)(O)O)[C@H](OP(=O)(O)O)[C@H]1O [INS(1,4,5)P3] | 4.56 nM | 90 nM | 59% | 1.16 | 1 | 1 | 1.48 |
| Nc1ncnc2c1ncn2[C@@H]1O[C@H](CO)[C@@H](O[C@H]2O[C@H](CO)[C@@H](OP(=O)(O)O)[C@H](OP(=O)(O)O)[C@H]2O)[C@H]1OP(=O)(O)O [ADENOPHOSTIN A] | 0.55 nM | 9.2 nM | 49% | 1.17 | 8.3 | 9.8 | 2.99 |
| O=P(O)(O)O[C@H]1CO[C@@H]2[C@H](O)[C@@H](OP(=O)(O)O)[C@H](OP(=O)(O)O)[C@@H](O)[C@@H]2OC1 | 62 nM | 1230 nM | 59% | 1.12 | -14 | -14 | 2.9 |
